Calls of active or inactive are those of the source.
How the values were obtained:
[1] = tested on: Klebsiella pneumoniae; experiment: Antibacterial activity against drug-resistant carbapenemase producing Klebsiella pneumoniae clinical isolate EC-13-23 after 16 to 20 hrs by broth microdilution method; assay type: functional
Method in brief: (§1)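 CLSI broth microdilution in Mueller-Hinton broth. A 4-6 h culture was diluted to about 10⁶ CFU/mL and mixed 1:1 with compound dilutions prepared at 256 to 0.5 µg/mL from aqueous stocks. Plates were incubated at 37 °C for 16-20 h and read visually for MIC. Each concentration was run in duplicate, and the experiment was repeated at least twice. Vancomycin and meropenem were comparators.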

[2] = tested on: Klebsiella pneumoniae; experiment: Antibacterial activity against drug-resistant carbapenemase producing Klebsiella pneumoniae clinical isolate KP-14-2 after 16 to 20 hrs by broth microdilution method; assay type: functional; method in brief: as §1
[3] = tested on: Staphylococcus aureus; experiment: Disruption of 24 hrs cultured Staphylococcus aureus ATCC 29213 biofilm assessed as cell viability in biofilm at 16 ug/ml after 24 hrs by crystal violet staining-based assay (reference value: 15.96 log10CFU/ml); assay type: functional
[4] = tested on: Staphylococcus aureus; experiment: Antibacterial activity against methicillin-resistant Staphylococcus aureus clinical isolate 20131012632sau after 16 to 20 hrs by broth microdilution method; assay type: functional; method in brief: as §1
[5] = tested on: Escherichia coli; experiment: Antibacterial activity against drug-resistant NDM1 producing Escherichia coli clinical isolate CF-13-61 after 16 to 20 hrs by broth microdilution method; assay type: functional; method in brief: as §1
[6] = tested on: Staphylococcus aureus; experiment: Bactericidal activity against methicillin-resistant Staphylococcus aureus in presence of 50% sheep serum after 20 to 24 hrs; assay type: functional; details: read-out: MBC99.9
Method in brief: (§2)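 MRSA at 10⁵ CFU/mL in 50% MHB plus 50% sheep serum, plasma or defibrinated blood; serum and plasma were obtained by centrifugation at 3,500 rpm for 10 min. Aqueous dilutions prepared at 512-4 µg/mL were added 1:3 to the suspension and incubated for 20-24 h at 37 °C. Well contents (20 µL) were plated on MHA for 20-24 h, and MBC was the concentration giving no colonies.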

[7] = tested on: Klebsiella pneumoniae; experiment: Antibacterial activity against drug-resistant carbapenemase producing Klebsiella pneumoniae clinical isolate KP-13-55 after 16 to 20 hrs by broth microdilution method; assay type: functional; method in brief: as §1
[8] = Hemolytic activity in sheep RBC after 1 hr; assay type: ADME, cell-based, Ovis aries, Erythrocyte; details: sheep red blood cells (erythrocytes)
Method in brief: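 Sheep red blood cells (150 µL suspension) mixed with 50 µL of compound dilutions (5120-10 µg/mL), 1 h at 37 °C, then centrifuged. Supernatant read at 540 nm. Percent hemolysis calculated relative to RBC-only control (0%) and 0.1% Triton X-100 (100%).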

[9] = tested on: Escherichia coli; experiment: Antibacterial activity against Escherichia coli ATCC 25922 after 16 to 20 hrs by broth microdilution method; assay type: functional
Method in brief: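 Broth microdilution per CLSI. Bacteria grown 4-6 h (about 10⁸ CFU/mL), then diluted to about 10⁶ CFU/mL. Medium: Mueller-Hinton broth, except Luria-Bertani broth for E. coli. Compounds in sterile water, twofold series 256-0.5 µg/mL, mixed 1:1 with inoculum, 37 °C for 16-20 h. MIC is the lowest concentration without visible growth. Duplicate wells; experiment repeated at least twice.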

[10] = tested on: Klebsiella pneumoniae; experiment: Antibacterial activity against drug-resistant carbapenemase producing Klebsiella pneumoniae clinical isolate KP-14-3 after 16 to 20 hrs by broth microdilution method; assay type: functional; method in brief: as §1
[11] = tested on: Klebsiella pneumoniae; experiment: Antibacterial activity against drug-resistant carbapenemase producing Klebsiella pneumoniae clinical isolate KP-14-4 after 16 to 20 hrs by broth microdilution method; assay type: functional; method in brief: as §1
[12] = tested on: Escherichia coli; experiment: Antibacterial activity against drug-resistant NDM1 producing Escherichia coli clinical isolate EA-14-61 after 16 to 20 hrs by broth microdilution method; assay type: functional; method in brief: as §1
[13] = tested on: Escherichia coli; experiment: Antibacterial activity against drug-resistant NDM1 producing Escherichia coli clinical isolate EC-14-54 after 16 to 20 hrs by broth microdilution method; assay type: functional; method in brief: as §1
[14] = tested on: Escherichia coli; experiment: Antibacterial activity against drug-resistant NDM1 producing Escherichia coli clinical isolate Ecl-14-58 after 16 to 20 hrs by broth microdilution method; assay type: functional; method in brief: as §1
[15] = tested on: Escherichia coli; experiment: Antibacterial activity against drug-resistant NDM1 producing Escherichia coli clinical isolate Ecl-14-56 after 16 to 20 hrs by broth microdilution method; assay type: functional; method in brief: as §1
[16] = tested on: Staphylococcus aureus; experiment: Antibacterial activity against methicillin-resistant Staphylococcus aureus clinical isolate 1105183 cono7 after 16 to 20 hrs by broth microdilution method; assay type: functional; method in brief: as §1
[17] = tested on: Escherichia coli; experiment: Antibacterial activity against drug-resistant NDM1 producing Escherichia coli clinical isolate KP-13-58 after 16 to 20 hrs by broth microdilution method; assay type: functional; method in brief: as §1
[18] = tested on: Staphylococcus aureus; experiment: Antibacterial activity against methicillin-resistant Staphylococcus aureus clinical isolate 20130911034sau after 16 to 20 hrs by broth microdilution method; assay type: functional; method in brief: as §1
[19] = tested on: Staphylococcus aureus; experiment: Antibacterial activity against methicillin-resistant Staphylococcus aureus clinical isolate 1207007 after 16 to 20 hrs by broth microdilution method; assay type: functional; method in brief: as §1
[20] = tested on: Staphylococcus aureus; experiment: Bactericidal activity against Staphylococcus aureus ATCC 29213 after 20 to 24 hrs; assay type: functional; details: read-out: MBC99.9
Method in brief: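 MBC: wells showing little or no turbidity in the broth microdilution MIC assay were plated (20 µL) on agar and incubated 20-24 h at 37 °C. MBC is the lowest concentration giving no colonies.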

[21] = tested on: Staphylococcus aureus; experiment: Disruption of 24 hrs cultured Staphylococcus aureus ATCC 29213 biofilm assessed as cell viability in biofilm at 4 ug/ml after 24 hrs by crystal violet staining-based assay (reference value: 15.96 log10CFU/ml); assay type: functional
[22] = tested on: Escherichia coli; experiment: Antibacterial activity against drug-resistant NDM1 producing Escherichia coli clinical isolate SM-15-84 after 16 to 20 hrs by broth microdilution method; assay type: functional; method in brief: as §1
[23] = tested on: Klebsiella pneumoniae; experiment: Antibacterial activity against drug-resistant carbapenemase producing Klebsiella pneumoniae clinical isolate KP-14-18 after 16 to 20 hrs by broth microdilution method; assay type: functional; method in brief: as §1
[24] = tested on: Klebsiella pneumoniae; experiment: Antibacterial activity against drug-resistant carbapenemase producing Klebsiella pneumoniae clinical isolate KP-14-8 after 16 to 20 hrs by broth microdilution method; assay type: functional; method in brief: as §1
[25] = tested on: Escherichia coli; experiment: Antibacterial activity against drug-resistant NDM1 producing Escherichia coli clinical isolate EC-13-49 after 16 to 20 hrs by broth microdilution method; assay type: functional; method in brief: as §1
[26] = tested on: Staphylococcus aureus; experiment: Antibacterial activity against methicillin-resistant Staphylococcus aureus clinical isolate 1104060 after 16 to 20 hrs by broth microdilution method; assay type: functional; method in brief: as §1
[27] = tested on: Klebsiella pneumoniae; experiment: Antibacterial activity against drug-resistant carbapenemase producing Klebsiella pneumoniae clinical isolate KP-13-45 after 16 to 20 hrs by broth microdilution method; assay type: functional; method in brief: as §1
[28] = tested on: Escherichia coli; experiment: Antibacterial activity against Escherichia coli ATCC 25922 at sub MIC after 20 passages; assay type: functional, organism-based
Method in brief: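 The MIC was first measured by broth microdilution. Cells grown at MIC/2 were then carried into a fresh MIC assay after each 24 h, repeated over 20 serial passages. Norfloxacin (S. aureus) and colistin (E. coli) served as control antibiotics. Resistance was defined as a >4-fold rise over the original MIC.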

[29] = tested on: Staphylococcus aureus; experiment: Antibacterial activity against methicillin-resistant Staphylococcus aureus clinical isolate 0831010 after 16 to 20 hrs by broth microdilution method; assay type: functional; method in brief: as §1
[30] = tested on: Staphylococcus aureus; experiment: Bactericidal activity against methicillin-resistant Staphylococcus aureus in presence of 50% sheep blood after 20 to 24 hrs; assay type: functional; details: read-out: MBC99.9; method in brief: as §2
[31] = tested on: Staphylococcus aureus; experiment: Disruption of 24 hrs cultured Staphylococcus aureus ATCC 29213 biofilm assessed as cell viability in biofilm at 8 ug/ml after 24 hrs by crystal violet staining-based assay (reference value: 15.96 log10CFU/ml); assay type: functional
[32] = tested on: Klebsiella pneumoniae; experiment: Antibacterial activity against drug-resistant carbapenemase producing Klebsiella pneumoniae clinical isolate KP-14-1 after 16 to 20 hrs by broth microdilution method; assay type: functional; method in brief: as §1

With `CCCCCCCC[N+](C)(C)CC(=O)Nc1ccc(C(=O)/C=C/c2ccccc2F)cc1.[Cl-]` the MIC [1] was 4 µg/mL, the MIC [2] was 16 µg/mL and the Activity [3] was 10.95 log10CFU/ml. For the same molecule, the MIC [4] was 2 µg/mL, the MIC [5] was 4 µg/mL and the MBC [6] was 32 µg/mL. It also gave an MIC [7] of 16 µg/mL, an HC50 at 1 h [8] of 137 µg/mL and an MIC [9] of 2 µg/mL. It also gave an MIC [10] of 8 µg/mL, an MIC [11] of 4 µg/mL and an MIC [12] of 4 µg/mL. For the same molecule, the MIC [13] was 16 µg/mL, the MIC [14] was 4 µg/mL and the MIC [15] was 4 µg/mL. The MIC [16] was 1 µg/mL, the MIC [17] was 1 µg/mL and the MIC [18] was 0.5 µg/mL. For the same molecule, the MIC [19] was 0.25 µg/mL, the MBC [20] was 8 µg/mL and the Activity [21] was 12.93 log10CFU/ml. It also gave an MIC [22] of 16 µg/mL, an MIC [23] of 16 µg/mL and an MIC [24] of 4 µg/mL. The MIC [25] was 4 µg/mL, the MIC [26] was 8 µg/mL and the MIC [27] was 4 µg/mL. The Activity [28] was “Active”, the MIC [29] was 0.5 µg/mL and the MBC [30] was 128 µg/mL. The Activity [31] was 11.696 log10CFU/ml and the MIC [32] was 8 µg/mL.

Reference: ChEMBL document CHEMBL4138242, “Synthesis and antibacterial evaluation of novel cationic chalcone derivatives possessing broad spectrum antibacterial activity” (Eur J Med Chem, 2018)
